Bioassay records (PubChem BioAssay)
MC4R antag cAMP – antagonists of human melanocortin 4 receptor (MC4R). MC4R-expressing cells, MTII-stimulated cAMP, LANCE TR-FRET. AID 540295. actives 0.48% (n = 360,000). inhibition, % at 6.5 µM;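 active means inhibition above its plate's cutoff, the mean of tested wells on that plate plus 3 SD, cut at about 29% in these data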;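 further: 0% = Melanotan II alone and 100% = Melanotan II plus saturating MCL0020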
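System: U2OS-MC4R stable cell line; Technique: Eu-cAMP/anti-cAMP TR-FRET, emission 671 nm; Repeats: single well per compound; Also added: Melanotan II; Dosing: one concentration, 6.5 µM nominal; Schedule: 30-min compound, 1-h challenge, 1-h detection, room temperature.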
ABCB6 inh 2 – inhibitors of human ABC transporter ABCB6; Q9NP58; K562-ABCB6 porphyrin accumulation, flow cytometry, 1 h; hits give low values; fluorescence ratio to DMSO, % at 10 µM; actives 0.19% (n = 360,000); AID 602162;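 active means fluorescence ratio to DMSO below 75%, the collection mean minus 3 SD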;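 further: signal is porphyrin accumulated inside mitochondria; 100% equals median channel fluorescence of DMSO control wells; lower ratio means ABCB6 inhibition with less porphyrin fluorescence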
Target sequence (Q9NP58 whole entry, looked up): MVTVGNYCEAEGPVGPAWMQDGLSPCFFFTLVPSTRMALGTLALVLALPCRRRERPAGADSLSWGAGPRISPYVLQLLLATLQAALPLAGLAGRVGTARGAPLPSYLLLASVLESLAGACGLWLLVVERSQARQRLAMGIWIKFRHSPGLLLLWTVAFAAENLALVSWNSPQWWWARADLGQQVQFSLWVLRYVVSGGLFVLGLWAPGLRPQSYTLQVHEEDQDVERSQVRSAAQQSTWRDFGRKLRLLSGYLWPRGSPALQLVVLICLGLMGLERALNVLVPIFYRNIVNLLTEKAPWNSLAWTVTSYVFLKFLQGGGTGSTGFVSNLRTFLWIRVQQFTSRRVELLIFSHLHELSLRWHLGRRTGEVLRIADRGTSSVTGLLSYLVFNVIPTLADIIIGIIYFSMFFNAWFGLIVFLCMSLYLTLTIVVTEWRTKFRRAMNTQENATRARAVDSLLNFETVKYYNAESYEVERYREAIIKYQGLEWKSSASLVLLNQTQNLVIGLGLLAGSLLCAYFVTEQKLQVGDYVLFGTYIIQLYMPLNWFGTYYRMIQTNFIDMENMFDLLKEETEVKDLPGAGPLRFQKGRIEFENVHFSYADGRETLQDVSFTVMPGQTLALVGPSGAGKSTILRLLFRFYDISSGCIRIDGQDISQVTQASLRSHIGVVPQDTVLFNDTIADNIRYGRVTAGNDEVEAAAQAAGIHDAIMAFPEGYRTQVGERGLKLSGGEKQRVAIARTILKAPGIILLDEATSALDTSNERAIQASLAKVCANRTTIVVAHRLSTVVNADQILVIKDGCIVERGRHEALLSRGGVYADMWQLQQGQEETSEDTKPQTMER
Tb MetRS inh – blocks T. brucei methionyl-tRNA synthetase activity; actives 0.4% (n = 360,000); inhibition, % at 11.9 µM; AID 624268; purified T. brucei MetRS, ATP depletion, Kinase-Glo luminescence;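 active means inhibition above a per-plate cutoff of the control wells' mean inhibition plus 3 SD, cut at about 5.5% in these data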;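 further: 0% = DMSO wells median and 100% = median of wells with control inhibitor compound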
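Assay system: T. brucei methionyl-tRNA synthetase, purified | Medium: HEPES buffer with MgCl2, KCl, DTT, spermine, BSA, pyrophosphatase | Compound: 11.9 µM single point | Incubation: 15 min enzyme-compound preincubation, 2 h reaction, 10 min detection, 25 °C | Measured by: Kinase-Glo luciferase luminescence reporting remaining unconsumed ATP | Measure: % inhibition normalized to control-well medians | Replication: Singlicate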
hiPSC survival – enhancers of human iPSC single-cell survival; hiPSC single-cell survival, ATPlite luminescence; 100% = ROCK inhibitor wells, 0% = DMSO; survival enhancement, % at 20 µM; actives 0.044% (n = 360,000); AID 602274; in the data active means survival enhancement above about 18%;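 further: cells exposed to compounds for 16 hours before the ATP read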
Exocytosis inh – lytic granule exocytosis inhibition; TALL-104 LAMP-1 surface exposure, flow cytometry; cells stimulated with thapsigargin and PMA; inhibition, % at 10 µM; actives 0.66% (n = 360,000);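 active means inhibition above about 55%, limit read from the data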
MC4R barr agon – agonists of human melanocortin 4 receptor (MC4R) beta-arrestin; P32245; U2OS MC4R beta-arrestin complementation, luminescence; percent of melanotan II response, DMSO zero; activation, % at 8.9 µM; actives 0.98% (n = 360,000); AID 540308;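 active means activation above a per-plate cutoff, the mean activation of sample wells on that plate plus 3 SD, cut at about 8% in these data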
MC4R barr ag – human MC4R beta-arrestin agonism confirmation; actives 31% (n = 2,400); shares compounds with MC4R barr agon; activation, % at 8.9 µM; U2OS MC4R beta-arrestin recruitment, luminescence; scaled DMSO 0%, Melanotan II 100%;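 active means mean activation across replicates above the hit cutoff set in the earlier primary screen, cut at about 8% in these data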
MOR DOR agonist – OPRM1-OPRD1 heterodimer agonism counter-screen; actives 5.8% (n = 2,400); activation, % at 9.2 µM; U2OS PathHunter beta-arrestin, beta-gal luminescence; percent of deltorphin B response, DMSO zero; shares compounds with MC4R barr agon;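 active means mean activation across replicates exceeds the hit threshold derived in the earlier primary screen, cut at about 18% in these data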;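 further: 100% = deltorphin B at 0.9 µM final and 0% = DMSO alone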
* marks the source's active call; other numbers are inactive results; x = no result given. This is a sample that favours compounds with a hit; in the whole collection about 2.6% have one here.

SMILES	MC4R antag cAMP	ABCB6 inh 2	Tb MetRS inh	hiPSC survival	Exocytosis inh	MC4R barr agon	MC4R barr ag	MOR DOR agonist
CCOC(=O)C(C)CC(C)C(=O)N1CCOCCOCCN(C(=O)C(C)CC(C)C(=O)OCC)CCOCC1 (stereo unspecified)	-4	97	-1	3	0	-2	x	x
CCOc1ccc(OCC)c(NC(=O)c2nnn(CC(=O)Nc3cc(C)cc(C)c3)c2N)c1	0	92	0	0	-3	42*	18*	9
O=C(Nc1ccc(N2CCCC2)cc1)c1ccc(Br)cc1	22	99	0	0	-13	18*	3	4
COc1ccc(-c2csc(NC(C)=O)n2)cc1OC	1	94	0	0	1	0	x	x
CSCCC(NC(=O)c1ccc(Cl)cc1)C(=O)OCC(=O)N1CCCC1=O (stereo unspecified)	15	96	0	0	6	-3	x	x
CC(=O)Nc1cc(NC(C)=O)cc(C(=O)OC(C)C(=O)Nc2ccc(S(=O)(=O)N3CCCC3)cc2)c1 (stereo unspecified)	6	101	0	1	2	-4	x	x
COc1ccccc1CCNC(=O)c1cc(-c2ccncc2)nc2ccc(Br)cc12	7	90	0	0	0	18*	10*	4
O=C(COc1ccccc1)N(Cc1ccccc1)c1nc(-c2ccccc2)cs1	11	101	0	3	-1	21*	x	x
CCOc1ccc(OCC(=O)Nc2ccc(OC)cc2[N+](=O)[O-])cc1	-6	100	-1	2	-1	1	x	x
NC(Cc1ccccc1)c1csc(NC(=O)Nc2ccccc2Oc2ccccc2)n1 (stereo unspecified)	5	94	0	-4	28	5	x	x
Cc1cc(OCC(=O)Nc2sc3c(c2C#N)CC(C)(C)NC3(C)C)c(C(C)C)cc1Cl	4	91	0	0	-11	14*	8.5*	8
Cn1c2ccccc2c2cnn(CC(=O)Nc3ccc(F)cc3F)c(=O)c21	-3	101	-1	0	1	16*	1	3
Cc1nn(-c2ccccc2)c(Cl)c1/C=N/Nc1nc2ccccc2[nH]1	-1	89	0	-4	1	12*	3	10
O=C(O)[C@@H]1CCCN1C(=O)c1ccccc1N1C(=O)[C@@H]2Cc3c([nH]c4ccccc34)C(c3cccc(Cl)c3)N2C1=O (stereo partly specified)	18	132	4	0	-4	0	x	x
O=C(Nc1cccc(Cl)c1)c1ccc2c(c1)SC1=NS(=O)(=O)CCN12	0	96	-1	-1	1	-2	x	x
CCOC(=O)c1ccc(Cl)c(NC(=O)c2ccc(-c3ccccc3)cc2)c1	-19	93	-1	0	-2	13*	4	16
COc1ccc(N2CC(O)=C(c3nc(-c4ccccc4)cs3)C2=N)cc1	8	96	0	1	-2	19*	8	4
COc1ccc2ccc(O)c(CN(C)CC(=O)Nc3ccccc3C(F)(F)F)c2c1	14	97	-1	0	6	13*	7	10
CSc1c(CC(=O)NCCCO)n(Cc2ccccc2)c2ccccc12	2	98	0	0	-4	0	x	x
Cc1cc(Nc2ccc3c(c2)OCCO3)c2cc(Cl)ccc2n1	1	95	1	-1	4	1	x	x
CC1(C(=O)O)CCCN1C(=O)c1cc2ccccc2s1 (stereo unspecified)	8	96	0	2	1	-2	x	x
N#Cc1c(NC(=O)CSc2nnc(-c3ccccc3)o2)sc2c1CCCC2	4	87	-1	1	0	23*	4	2
S=c1[nH]cc(-c2ccc(Cl)cc2)n1Cc1ccccc1	-2	99	0	0	-1	19*	3	11
CC(=O)Nc1ccc(S(=O)(=O)Nc2cc(C)c(-n3nc4ccccc4n3)cc2O)cc1	-11	96	-2	-1	-4	11*	0	3
CC(C)(C)c1cc(-c2ccco2)c(C#N)c(SCC#N)n1	13	106	-1	7	-2	19*	1	7
SMILES	MC4R antag cAMP	ABCB6 inh 2	Tb MetRS inh	hiPSC survival	Exocytosis inh	MC4R barr agon	MC4R barr ag	MOR DOR agonist
O=C(COC(=O)/C=C/c1ccccc1Cl)NCCc1ccc(Cl)cc1Cl	17	100	1	-2	-7	9.9*	1	3
CC(C)c1ccc(/C=C/C(=O)Nc2nc3ccc([N+](=O)[O-])cc3s2)cc1	2	94	-1	-2	0	22*	5	4
COc1ccc(-c2csc(NC(=O)COC(=O)c3ccco3)n2)cc1	7	99	0	0	2	11*	4	3
O=C(Cn1nnc(-c2ccccc2F)n1)NCc1ccco1	5	93	0	-1	1	-1	x	x
CC(=O)Nc1ccc(NC(=S)NC(=O)c2ccc(-c3ccccc3)cc2)cc1	6	92	0	0	18	36*	4	6
COc1ccc(-c2sc3ccc(N4CCOCC4)cc3c2C#CC(C)(C)O)cc1	18	98	0	2	-2	23*	8	2
CCN(CC)C(=O)CSc1nc2ncc(Br)cc2[nH]1	1	92	2	-3	1	-2	x	x
Cc1cc(C)nc(/N=C(\N)Nc2ccc(OCc3ccccc3)cc2)n1	-8	90	0	-3	0	0	x	x
O=C(COC(=O)CCCN=C1NS(=O)(=O)c2ccccc21)NC(=O)NC1CCCC1	13	97	0	0	-5	-2	x	x
CC(=O)Nc1cc(-c2cccc(NS(C)(=O)=O)c2)cn2c(-c3ccccc3)cnc12	5	97	0	-2	-20	12*	20*	4
COc1ccc(OC)c(NC(=O)COC(=O)c2cc3c(s2)CCC3)c1	12	101	0	0	0	20*	7	7
Cc1ccc(S(=O)(=O)N2CCN(CCNC(=O)C(=O)Nc3ccc(F)cc3)CC2)cc1	24	98	0	0	1	14*	0	6
COc1c(C(=O)Nc2ccc(Br)cn2)ccc2ccccc12	-1	98	-1	0	-8	12*	0	4
O=C(O)CNC(=O)c1ccc(NC(=O)/C(=C/c2ccccc2)NC(=O)c2ccccc2Br)cc1	-1	96	0	0	-7	-1	x	x
N#Cc1c(N)nc(-c2ccccc2)nc1-c1ccccc1	-3	97	-1	1	-5	13*	0	6
COc1cccc(-c2nc(SCC(=O)Nc3nc(-c4ccccc4)c(C)s3)[nH]c(=O)c2C#N)c1	9	103	-1	-1	2	-1	x	x
